In brackets after ≈: the same amount, converted by molar mass.
Tests used:
[1] = Aqueous solubility of the compound at pH 6.8; type: physicochemical
[2] = AUC in Brown Norway rat iris and ciliary body administered topically after 3 hrs; type: ADME, tissue-based; parameters: time < 3 hr; concentration or dose not given beside the values; details: topical or ocular
Outline: (§1)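 Adult male Brown Norway rats (200−250 g) received a single topical 4 μL dose of 0.1% solution to each eye (5% cremaphor EL, 0.78% NaCl, 0.1% Na3PO4 in sterile water, pH 6.8). Composite design, three animals per group, sampled at 0.25, 1 and 3 h. Plasma taken by cardiac puncture. Eyes enucleated and PBS-rinsed, tissues dissected and homogenized. Parent drug measured by LC/MS/MS. AUC over 0−3 h.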

[3] = (§2) AUC in Brown Norway rat plasma administered topically after 3 hrs; type: ADME, cell-free; parameters: time < 3 hr; concentration or dose not given beside the values; details: Brown Norway, topical or ocular; outline: as §1
[4] = system: Iris and ciliary body (Rattus norvegicus); assay: AUC in Brown Norway rat iris and ciliary body administered topically after 3 hrs; details: in vivo, topical_or_ocular, BLD = below limit of detection
Plasma [5] = assay: as §2; type: ADME, cell-free; parameters: time < 3 hr; concentration or dose not given beside the values; details: topical_or_ocular, 3 h, BLD = below limit of detection; outline: as §1
[6] = AUC (0 to last) in Brown Norway rat aqueous humor administered topically; type: ADME; parameters: time 0 - last; details: topical or ocular
Outline: (§3)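 Male Brown Norway rats, 200−250 g, dosed once topically with 4 μL of a 0.02% clinical formulation per eye. Composite design with 3 animals per time point. Cornea, aqueous humor, iris/ciliary body and plasma collected at 0 (untreated), 0.083, 0.25, 0.5, 1, 3, 6 and 24 h. Eyes rinsed in PBS after enucleation.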

Plasma [7] = assay: Drug uptake in Brown Norway rat plasma administered topically after 3 hrs; type: ADME, cell-free; details: topical_or_ocular
Outline: (§4)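 Abbreviated ocular PK in male Brown Norway rats, 200−250 g. Single topical 4 μL dose per eye of 0.1% solution in 5% cremaphor EL, 0.78% NaCl, 0.1% Na3PO4, water, pH 6.8. Three animals per group, sampled at 0.25, 1 and 3 h. Tissues homogenized in PBS with 10% acetonitrile.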

[8] = Drug uptake in Brown Norway rat ciliary body administered topically after 3 hrs; type: ADME, tissue-based; details: in vivo, topical_or_ocular; outline: as §4
[9] = Cmax in Brown Norway rat aqueous humor administered topically; type: ADME, tissue-based, Aqueous humor of eyeball; details: topical or ocular; outline: as §3
[10] = Tmax in Brown Norway rat plasma administered topically; type: ADME, cell-free; details: topical or ocular; outline: as §3
[11] = Tmax in Brown Norway rat iris administered topically; type: ADME, tissue-based; details: topical or ocular; outline: as §3
[12] = Cmax in Brown Norway rat plasma administered topically; type: ADME, cell-free; details: topical or ocular; outline: as §3
Cannabinoid receptor 1 = Cannabinoid receptor 1 (Homo sapiens, UniProt P21554); assay: Agonist activity at CB1 receptor (unknown origin)
[13] = Drug uptake in Brown Norway rat cornea administered topically after 3 hrs; type: ADME, tissue-based; details: in vivo, topical_or_ocular; outline: as §4
[14] = Cmax in Brown Norway rat cornea administered topically; type: ADME, tissue-based; details: topical or ocular; outline: as §3
[15] = Drug uptake in Brown Norway rat ciliary body administered topically after 1 hr; type: ADME, tissue-based; details: in vivo, topical_or_ocular; outline: as §4
[16] = Tmax in Brown Norway rat aqueous humor administered topically; type: ADME, tissue-based, Aqueous humor of eyeball; details: topical or ocular; outline: as §3
[17] = Cmax in Brown Norway rat iris administered topically; type: ADME, tissue-based; details: topical or ocular; outline: as §3
[18] = Tmax in Brown Norway rat cornea administered topically; type: ADME, tissue-based; details: topical or ocular; outline: as §3
[19] = Drug uptake in Brown Norway rat aqueous humor administered topically after 3 hrs; type: ADME, tissue-based, Aqueous humor of eyeball; details: in vivo, topical_or_ocular; outline: as §4
[20] = AUC (0 to last) in Brown Norway rat cornea administered topically; type: ADME, tissue-based; parameters: time 0 - last; details: topical or ocular; outline: as §3
[21] = Drug uptake in Brown Norway rat iris administered topically after 3 hrs; type: ADME, tissue-based; details: in vivo, topical_or_ocular; outline: as §4
Cannabinoid receptor 2 = Cannabinoid receptor 2 (Homo sapiens, UniProt P34972); assay: Agonist activity at CB2 receptor (unknown origin)
[22] = Drug uptake in Brown Norway rat iris administered topically after 1 hr; type: ADME, tissue-based; details: in vivo, topical_or_ocular; outline: as §4

Sequence of Cannabinoid receptor 1 (P21554 whole entry): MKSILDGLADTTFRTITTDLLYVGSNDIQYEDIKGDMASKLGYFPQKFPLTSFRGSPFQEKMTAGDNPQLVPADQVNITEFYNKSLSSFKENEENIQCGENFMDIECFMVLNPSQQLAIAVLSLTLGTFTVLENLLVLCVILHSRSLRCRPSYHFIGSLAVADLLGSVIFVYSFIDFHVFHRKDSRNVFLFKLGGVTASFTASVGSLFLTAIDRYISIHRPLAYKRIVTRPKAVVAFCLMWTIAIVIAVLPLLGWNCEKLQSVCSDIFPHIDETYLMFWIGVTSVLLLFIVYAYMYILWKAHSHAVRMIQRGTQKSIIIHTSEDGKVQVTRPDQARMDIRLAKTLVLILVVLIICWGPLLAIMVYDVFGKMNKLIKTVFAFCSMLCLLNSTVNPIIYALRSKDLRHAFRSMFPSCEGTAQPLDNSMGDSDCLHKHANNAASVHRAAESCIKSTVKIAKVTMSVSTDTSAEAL
Sequence of Cannabinoid receptor 2 (P34972 whole entry): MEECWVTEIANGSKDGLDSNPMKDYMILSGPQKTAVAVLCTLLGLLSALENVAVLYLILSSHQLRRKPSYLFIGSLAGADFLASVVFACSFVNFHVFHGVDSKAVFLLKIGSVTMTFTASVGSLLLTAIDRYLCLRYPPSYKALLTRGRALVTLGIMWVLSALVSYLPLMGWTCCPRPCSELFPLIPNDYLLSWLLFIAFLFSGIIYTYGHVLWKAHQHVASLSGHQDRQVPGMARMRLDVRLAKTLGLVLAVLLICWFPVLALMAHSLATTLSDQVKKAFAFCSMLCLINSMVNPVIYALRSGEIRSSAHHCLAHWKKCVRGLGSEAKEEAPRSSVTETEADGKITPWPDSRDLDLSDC

SMILES	solubility ([1]; buffer)	AUC at 3 h [2] [µM·h]	AUC at 3 h [3] [µM·h]	AUC [4]	AUC (Plasma [5])	other results
CCOC(=O)c1c(C)cc2nc(COC(=O)NCCOC(=O)[C@@H](NC(=O)[C@H](N)C(C)C)C(C)C)n(-c3ccccc3S(=O)(=O)NC)c(=O)c2c1C	soluble					
CCOC(=O)c1c(C)cc2nc(COC(=O)NCCOP(=O)(O)O)n(-c3ccccc3S(=O)(=O)NC)c(=O)c2c1C	soluble	0.017	0.01			
CCOC(=O)c1c(C)cc2nc(COC(=O)NCCOC(=O)CN)n(-c3ccccc3S(=O)(=O)NC)c(=O)c2c1C	soluble	0.0174	0.0039			
CCOC(=O)c1c(C)cc2nc(COC(=O)NCCOC(=O)CCN)n(-c3ccccc3S(=O)(=O)NC)c(=O)c2c1C	soluble			BLD	BLD	
CCOC(=O)c1c(C)cc2nc(COC(=O)NCCOC(=O)C3CCCCN3)n(-c3ccccc3S(=O)(=O)NC)c(=O)c2c1C (stereo not drawn)	soluble	0.0367	0.0118			
CCOC(=O)c1c(C)cc2nc(COC(=O)NCCOC(=O)CN3CCCCC3)n(-c3ccccc3S(=O)(=O)NC)c(=O)c2c1C	soluble	0.321			BLD	
CCOC(=O)c1c(C)cc2nc(COC(=O)NCCOC(=O)c3cn4ccccc4n3)n(-c3ccccc3S(=O)(=O)NC)c(=O)c2c1C	soluble			BLD	BLD	
CCOC(=O)c1c(C)cc2nc(COC(=O)NCCOC(=O)c3cccnc3)n(-c3ccccc3S(=O)(=O)NC)c(=O)c2c1C	soluble	0.213			BLD	
CCOC(=O)c1c(C)cc2nc(COC(=O)NCCOC(=O)[C@H](N)c3ccccc3Cl)n(-c3ccccc3S(=O)(=O)NC)c(=O)c2c1C	soluble		0.0036	BLD		
CCOC(=O)c1c(C)cc2nc(COC(=O)NCCOC(=O)[C@@H](N)C(C)C)n(-c3ccccc3S(=O)(=O)NC)c(=O)c2c1C	soluble	0.04	0.02			
CCOC(=O)c1c(C)cc2nc(COC(=O)NCCOC(=O)[C@H](NC(=O)[C@@H](N)C(C)C)C(C)C)n(-c3ccccc3S(=O)(=O)NC)c(=O)c2c1C	soluble	0.104			BLD	
CCOC(=O)c1c(C)cc2nc(COC(=O)NCCO)n(-c3ccccc3S(=O)(=O)NC)c(=O)c2c1C [SAD448]			0.014	BLD		AUC(0-t) [6]: 0.05 µM·h; Drug uptake (Plasma [7]): Not Active; Drug uptake [8]: Not Active; Cmax [9]: 82 nM; Tmax [10]: 4.98 min; Tmax [11]: 4.98 min; Cmax [12]: 9 nM; solubility ([1]; aqueous medium, read-out: solubility): 340 µM (≈ 181 µg/mL); IC50 (Cannabinoid receptor 1): 0.094 µM; Drug uptake [13]: Not Active; Cmax [14]: 50 nM; Drug uptake [15]: Not Active; Tmax [16]: 4.98 min; Cmax [17]: 18 nM; Tmax [18]: 4.98 min; Drug uptake [19]: Not Active; AUC(0-t) [20]: 0.043 µM·h; Drug uptake [21]: Not Active; IC50 (Cannabinoid receptor 2): 0.0035 µM; Drug uptake [22]: Not Active
